The results in this text go back to ChEMBL document CHEMBL4699542, “Design and synthesis of novel methoxypyridine-derived gamma-secretase modulators” (Bioorg Med Chem, 2020).

Data set [1] is described as follows: AUClast in CD-1 mouse at 5 mg/kg, po administered as single dose measured up to 24 hrs. The conditions noted are these: in vivo. Further details: route oral, dose 5 mg/kg, time <=24. It is filed as ADME, organism-based. A digest of the protocol:
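Male CD-1 mice, 6–8 weeks old, single dose by tail vein (1 mg/kg, 3% NMP/45% PEG300/12% ethanol/40% water) or oral gavage (5 mg/kg, 5% NMP/95% PEG300). Retro-orbital plasma sampled 0.083 (iv only) to 24 h, n=3/timepoint, and analysed by HPLC/MS/MS. Non-compartmental analysis. Half-life taken from the terminal phase using ≥3 non-zero points after Tmax.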

Another data set has as its system Mus musculus. Description: In vivo modulation of gamma secretase in po dosed transgenic J20 mouse overexpressing human APP assessed as reduction in plasma amyloid beta40 level administered via gavage for 3 consecutive days and measured after 4 hrs post last dose on day 3 by meso scale discovery. To be noted: dose mg/kg 25-100, time 3.0 day. Format: functional, organism-based. A digest of the protocol:
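Female J20 mice, 5–6 months old (n=5/dose), dosed orally at 25, 50 or 100 mg/kg or with vehicle (5% NMP/95% PEG300) for 3 consecutive days. Plasma was taken 4 h after the final dose. Aβ38/40/42 measured by Meso Scale multiplex immunoassay, with % reduction relative to vehicle. Mean ± SEM, ANOVA.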

Data set [2] is described as follows: In vivo modulation of gamma secretase transgenic Tg2576 mouse overexpressing human APP harboring K595N/M596L Swedish double mutant assessed as reduction in plasma amyloid beta38 level at 50 mg/kg, po administered via gavage for 14 consecutive days and measured after 4 hrs post last dose on day 14 by meso scale discovery relative to control. It is filed as functional. More on the design: scale not given: the % may be the effect or the level left. To be noted: time 14 day. A digest of the protocol: (§1)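 Female Tg2576 mice, 5–6 months old (n=12/dose), gavaged daily for 14 days with 50 mg/kg or vehicle (5% NMP/95% PEG300). Plasma and brain taken 4 h after the last dose. Aβ38/40/42 quantified by Meso Scale multiplex assay, with % reduction versus vehicle. Mean ± SEM, ANOVA.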

Data set [3] can be described thus: In vivo modulation of gamma secretase transgenic Tg2576 mouse overexpressing human APP harboring K595N/M596L Swedish double mutant assessed as reduction in plasma amyloid beta42 level at 50 mg/kg, po administered via gavage for 14 consecutive days and measured after 4 hrs post last dose on day 14 by meso scale discovery relative to control. It is filed as functional. More on the design: scale not given: the % may be the effect or the level left. The conditions noted are these: time 14 day. A digest of the protocol: as §1

Data set [4] in a line: Drug level in plasma of transgenic Tg2576 mouse overexpressing human APP harboring K595N/M596L Swedish double mutant at 50 mg/kg, po administered via gavage for 14 consecutive days and measured after 4 hrs post last dose on day 14 by HPLC-MS/MS analysis. It is filed as ADME, organism-based. The conditions noted are these: time 14 day. A digest of the protocol:
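Female Tg2576 mice, 5–6 months old, gavaged with 50 mg/kg daily for 14 days (vehicle 5% NMP/95% PEG300), n=12/dose. Plasma and brain collected 4 h after the last dose and analysed by LC-MS/MS. LLOQ was 1 ng/mL in plasma and 5 ng/g in brain.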

The nature of data set [5]: Ratio of drug level in brain to plasma of transgenic Tg2576 mouse overexpressing human APP harboring K595N/M596L Swedish double mutant at 50 mg/kg, po administered via gavage for 14 consecutive days and measured after 4 hrs post last dose on day 14 by HPLC-MS/MS analysis. It is filed as ADME, organism-based. The conditions noted are these: 336 h, time 14 day. A digest of the protocol:
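Female Tg2576 mice, 5–6 months old (n=12/dose), given 50 mg/kg by oral gavage daily for 14 days in 5% NMP/95% PEG300. Sacrificed 4 h after the day-14 dose. Plasma and brain drug levels measured by LC-MS/MS (LLOQ 1 ng/mL plasma, 5 ng/g brain). Ratio = brain/plasma.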

The target of data set [6] is Voltage-gated inwardly rectifying potassium channel KCNH2 (Homo sapiens, UniProt Q12809). Description: Inhibition of human ERG expressed in HEK293 cells by patch clamp assay. It is filed as cell-based. (In general: In patch-clamp work, channel activity is measured electrically.)
Data set [7] is described as follows: Efflux ratio of apparent permeability from basolateral to apical membrane over apical to basolateral membrane in MDCK-MDR1 cells. Format: ADME, cell-based, Canis lupus familiaris. The conditions noted are these: dog. In short, it runs like this:
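Calculated as B-A/A-B apparent permeability ratio across MDR1-MDCK cell monolayers; A-B permeability expressed as ×10⁻⁶ cm/s.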

As a reminder, the IC50 is the concentration at which inhibition is half-maximal.

Sequence of Voltage-gated inwardly rectifying potassium channel KCNH2 (Q12809 whole entry): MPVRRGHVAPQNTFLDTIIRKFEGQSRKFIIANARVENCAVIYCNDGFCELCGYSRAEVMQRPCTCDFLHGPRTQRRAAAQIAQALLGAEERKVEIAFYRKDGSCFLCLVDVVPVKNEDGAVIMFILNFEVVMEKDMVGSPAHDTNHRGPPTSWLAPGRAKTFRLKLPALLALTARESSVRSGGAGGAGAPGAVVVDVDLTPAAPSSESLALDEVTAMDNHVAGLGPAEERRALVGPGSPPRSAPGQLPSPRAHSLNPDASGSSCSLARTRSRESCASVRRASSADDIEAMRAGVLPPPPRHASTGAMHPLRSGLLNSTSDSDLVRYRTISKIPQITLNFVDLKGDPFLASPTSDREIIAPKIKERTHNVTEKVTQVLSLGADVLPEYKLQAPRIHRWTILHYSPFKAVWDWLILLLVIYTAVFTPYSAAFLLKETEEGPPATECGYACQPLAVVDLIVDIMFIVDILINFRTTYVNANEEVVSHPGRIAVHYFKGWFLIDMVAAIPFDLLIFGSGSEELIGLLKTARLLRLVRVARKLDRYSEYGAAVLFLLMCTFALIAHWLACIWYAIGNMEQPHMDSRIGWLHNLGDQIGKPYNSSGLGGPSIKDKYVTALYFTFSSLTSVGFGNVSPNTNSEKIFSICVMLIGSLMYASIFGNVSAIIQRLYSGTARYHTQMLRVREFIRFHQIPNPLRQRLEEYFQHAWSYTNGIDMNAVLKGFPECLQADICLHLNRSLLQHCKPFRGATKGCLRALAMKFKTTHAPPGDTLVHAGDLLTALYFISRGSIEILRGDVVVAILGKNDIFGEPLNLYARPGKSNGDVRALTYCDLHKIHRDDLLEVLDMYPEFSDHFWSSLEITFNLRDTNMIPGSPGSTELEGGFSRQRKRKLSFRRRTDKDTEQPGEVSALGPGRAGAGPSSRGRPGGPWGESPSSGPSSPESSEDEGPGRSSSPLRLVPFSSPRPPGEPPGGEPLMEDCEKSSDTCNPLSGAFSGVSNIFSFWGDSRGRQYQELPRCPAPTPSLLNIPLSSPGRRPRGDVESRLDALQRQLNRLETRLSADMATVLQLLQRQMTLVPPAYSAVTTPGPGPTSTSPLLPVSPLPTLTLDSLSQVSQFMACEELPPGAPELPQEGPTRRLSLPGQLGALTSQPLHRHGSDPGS

Take `CCn1nc2c(c1Nc1nc(-c3ccc(-n4cnc(C)c4)c(OC)n3)cs1)CCC2`: the AUClast in data set [1] is 1205 ng·h/mL. Besides, the values for the Activity entry (with Mus musculus; in data set [2]; in data set [3]) were “Dose-dependent effect”, 111% and 52%, respectively. This molecule also came in with a concentration at 336 h in data set [4] of 1130 ng/mL. Also, in data set [5], the BPR was 0.374.

In the case of `COc1nc(-c2csc(Nc3c4c(nn3CCF)CCCC4)n2)ccc1-n1cnc(C)c1`, the IC50 in data set [6] is 11.4 µM. For the same molecule, in data set [7], the Ratio worked out at 1.9.
